# Source: PubChem
# NS3 helicase inh = inhibitors of HCV NS3 helicase, primary screen, biochemical, Cy5 molecular beacon fluorescence; 290,000 tested, 0.56% active; Hepatitis C virus NS3 helicase; inhibition, % at 10.9 µM; NS3 helicase DNA unwinding;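 active means inhibition above the mean of all tested compounds plus 3 SD, set per campaign, cut at about 35% in these data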
#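 Compound dosing – single dose, 10.9 µM nominal final, DMSO 0.8% final · System – NS3 helicase fragment of HCV · Buffer or medium – MOPS pH 6.5, MgCl2, DTT, Tween20, BSA · Signal – Cy5 beacon fluorescence read at start and 1 h · Also added – annealed dual-labelled DNA beacon duplex, ATP-started · Schedule – 1 h at 25 °C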
# HCV core dimer = inhibitors of HCV core protein dimerization, primary screen, biochemical, TR-FRET, high-throughput; 300,000 tested, 0.33% active; inhibition, % at 5 µM; TR-FRET GST/Flag-core106 dimerization, 1536-well;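 active means inhibition above the mean of all tested compounds plus 3 SD, set per screening campaign, cut at about 45% in these data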
#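 test system = GST/Flag-tagged HCV core106 proteins | probe or stimulus = Eu donor and XL665 acceptor anti-tag antibodies | times = compound-protein-antibody incubation 4 h at 22.5 °C | signal = TR-FRET, excitation 340 nm, emission 617 and 671 nm | measure = percent inhibition of core106 dimerization signal | controls = wells lacking GST-core106 and wells with excess unlabelled core106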
# TAAR1 antagonist = human TAAR1 antagonists, primary screen, Fluo-8 calcium fluorescence, CHO RD-HGA16 cells; antagonist; inhibition, % at 3 µM; 360,000 tested, 1.5% active;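 active means inhibition above a per-plate cutoff, the mean inhibition of test compounds on that plate plus 3 SD, cut at about 49% in these data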
# Target sequence (Q96RJ0 whole entry, looked up): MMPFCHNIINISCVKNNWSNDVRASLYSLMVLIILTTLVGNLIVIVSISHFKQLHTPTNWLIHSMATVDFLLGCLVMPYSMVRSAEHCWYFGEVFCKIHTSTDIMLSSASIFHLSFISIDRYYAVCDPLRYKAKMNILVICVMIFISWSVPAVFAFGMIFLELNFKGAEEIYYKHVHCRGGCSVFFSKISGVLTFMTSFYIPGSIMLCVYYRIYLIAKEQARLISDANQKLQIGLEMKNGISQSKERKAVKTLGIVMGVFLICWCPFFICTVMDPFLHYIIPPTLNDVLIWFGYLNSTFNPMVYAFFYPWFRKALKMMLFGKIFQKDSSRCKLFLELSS
#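 Assay system: CHO-derived RD-HGA16 cells stably expressing human TAAR1 plus Gα16. Timing: 140 s kinetic read after compound, 140 s after agonist. Technique: kinetic Fluo-8 calcium fluorescence measurement. Measure: % inhibition of agonist calcium response.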
# TAAR1 agonist = human TAAR1 agonists, primary screen, Fluo-8 calcium fluorescence, CHO RD-HGA16 cells. Trace amine-associated receptor 1 (Homo sapiens), Q96RJ0. vehicle wells 0%, saturating PEA agonist 100%. activation, % at 3 µM. 360,000 tested, 0.99% active;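 active means activation above the mean activation of all test compounds in the run plus 3 SD, cut at about 38% in these data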
#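 Signal – calcium-sensitive Fluo-8 signal, excitation 470-495, emission 515-575 nm · System – RD-HGA16 (CHO) cells co-expressing Gα16 and hTAAR1 · Incubation – 17-24 h seeding, 75 min 37 °C dye, 30 min RT · Compound dosing – 3 µM single concentration · Repeats – no replicates (n 1)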
# rCAG RNA binder = binders of r(CAG) RNA repeats, primary screen, biochemical, fluorescence; r(CAG) RNA repeat, TO-PRO-1 dye displacement fluorescence; inhibition, % at 3 µM; 370,000 tested, 1.3% active;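 active means inhibition above the plate cutoff, the mean of all test compounds on that plate plus 3 SD, cut at about 35% in these data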;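 further: higher means more dye released from RNA so lower well fluorescence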
# TAAR1 nonsel count = nonselective antagonists in TAAR1 counter-screen cells, counter-screen for hTAAR1 antagonist project, cell-based, fluorescence, calcium. shares compounds with TAAR1 antagonist. counterscreen cell line, antagonist mode. inhibition, % at 3 µM. 2,400 tested, 77% active; in the data active means inhibition above about 22%;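 further: CHO-Ga16 host cells stimulated with ATP at an EC80 level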
# TAAR1 antag conf = human TAAR1 antagonists, retest of hits, confirmation, cell-based, fluorescence. shares compounds with TAAR1 antagonist. TAAR1-expressing cells, fluorescence antagonist read-out. inhibition, % at 3 µM. 2,400 tested, 40% active. AID 651785, 2012; in the data active means inhibition above about 49%;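 further: CHO-Ga16 host cells challenged with agonist PEA near its EC80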
# Ga16 nonsel ag = calcium activation in Ga16-expressing cells, counter-screen for TAAR1 antagonist project, cell-based, fluorescence. activation, % at 3 µM. 2,400 tested, 18% active. agonist counterscreen. AID 651953, 2012. shares compounds with TAAR1 antagonist; in the data active means activation above about 12%
# TAAR1 ag counter = TAAR1 activation by candidate antagonists – cell-based, fluorescence, counter-screen for TAAR1 antagonist project. 2,400 tested, 2% active. shares compounds with TAAR1 antagonist. activation, % at 3 µM. hTAAR1 cell line, agonist mode; in the data active means activation above about 37%;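 further: CHO cells stably expressing TAAR1 with calcium dye readout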
# Numbers stand for hits; i = inactive; nt = no result shown. A selection: hits, their analogues and other compounds. The true share with any hit is near 3.7%.
SMILES,NS3 helicase inh,HCV core dimer,TAAR1 antagonist,TAAR1 agonist,rCAG RNA binder,TAAR1 nonsel count,TAAR1 antag conf,Ga16 nonsel ag,TAAR1 ag counter
COc1ccc(C(=O)Nc2nc(CC(=O)NCc3ccc(F)cc3)cs2)cc1,nt,i,72,i,i,48,66,14,i
N#CC(c1ccc(Cl)cc1)c1nc2ccccc2nc1C(F)(F)F (configuration not stated),i,i,56.7,i,i,i,i,i,i
CCc1nc(SCC(=O)N2CCN(c3ccccc3)CC2)c2oc3ccccc3c2n1,i,i,53.3,i,i,27.2,i,i,i
CCN(CC)S(=O)(=O)c1cccc(C(=O)OCC(=O)c2ccc3c(c2)NC(=O)CO3)c1,i,i,71.2,i,i,42.5,61.4,15.3,i
CCOCCn1ccc2c(OCC(=O)Nc3ccc(OC)cc3OC)cccc2c1=O,nt,i,i,i,i,nt,nt,nt,nt
Cc1ccc2nc(NC(=O)CS(=O)(=O)Cc3ccccc3)sc2c1,i,i,i,i,i,nt,nt,nt,nt
CCc1ccc(OCCNC(=O)c2ccccc2SCc2ccc(F)cc2)cc1,i,i,54,i,i,26,i,i,i
COC(=O)[C@]12CCCCC=C1N(Cc1ccc(OC)cc1)C(=O)[C@@H]2CC(=O)N1CCSCC1,nt,nt,nt,nt,i,nt,nt,nt,nt
COc1ccc(-c2cc(C(=O)N3CCN(c4ccccc4)CC3)c3ccccc3n2)cc1,i,i,i,i,i,nt,nt,nt,nt
COc1ccc(S(=O)(=O)N2CCCCCC2)cc1C(=O)OCc1cccc(OC)c1OC,nt,i,58,i,i,22,i,i,i
C[C@]12CCC3c4ccc(O)cc4CCC3C1CC/C2=N\N (some centres not stated),nt,i,i,i,i,nt,nt,nt,nt
Cc1ccc(-n2c(C)cc(/C=N/NC(N)=S)c2C)cc1,i,i,90,i,i,i,91,i,i
O=C1CCCCC1C(Nc1ccc(Cl)cc1)c1ccccc1 (configuration not stated),i,i,67.8,i,i,i,i,i,i
Cc1ccc(C(=O)Nc2cccc(C(F)(F)F)c2)cc1Nc1ncnc2nc[nH]c12,nt,i,52,i,i,32,i,i,i
CCn1c(SCC(=O)N2CCc3ccccc32)nnc1-c1c[nH]c2ccccc12,i,i,54.7,i,i,i,i,i,i
COc1ccc(Cn2ccc3ccc(-c4ccc5ccn(C(=O)c6ccc(C)cc6)c5c4)cc32)cc1,nt,nt,nt,nt,i,nt,nt,nt,nt
CC(=O)c1cn(CC(=O)NCc2ccco2)c2ccccc12,i,i,i,i,i,nt,nt,nt,nt
COC(=O)c1ccccc1NC(=S)NC(=O)COc1ccccc1,i,i,i,i,i,nt,nt,nt,nt
COC(=O)C1CN(Cc2cn(Cc3ccccc3)nn2)CCS(=O)(=O)N1Cc1ccc(C)cc1 (configuration not stated),nt,nt,nt,nt,i,nt,nt,nt,nt
Cn1nc(C(=O)Nc2ccc(S(=O)(=O)N3CCCCC3)cc2)c2ccccc2c1=O,i,i,96,i,i,i,i,i,i
COC(=O)c1ccc(COc2cccn3c(N(C)C(=O)CCC4CCCC4)c(C)nc23)cc1,nt,nt,68,i,i,34,55,i,i
CCOC(=O)C1=C(C)Nc2ccccc2N=C1NC(=O)c1oc2ccccc2c1COC,nt,nt,70,i,i,30,i,i,i
C[C@@H]1OC(C2CCCCC2)N(C)[C@H]2C[C@H]3c4[nH]c5cccc(-c6ccccc6)c5c4CCN3C(=O)[C@@H]12 (some centres not stated),nt,nt,i,i,i,nt,nt,nt,nt
CCN(CC)S(=O)(=O)c1ccc(N2CCOCC2)c(NC(=O)c2cccc(C#N)c2)c1,i,i,104.3,i,i,i,i,i,i
CC(C)NC(=O)NC1CCN(CC(=O)Nc2ccc3c(c2)OCCO3)CC1,nt,nt,nt,nt,i,nt,nt,nt,nt
SMILES,NS3 helicase inh,HCV core dimer,TAAR1 antagonist,TAAR1 agonist,rCAG RNA binder,TAAR1 nonsel count,TAAR1 antag conf,Ga16 nonsel ag,TAAR1 ag counter
COc1cccc(/C=N/Nc2ccc([N+](=O)[O-])cc2)c1O,i,i,i,i,i,nt,nt,nt,nt
COc1cccc(C(=O)Nc2ccc3c(c2)CCCN3C(=O)c2cccs2)c1OC,i,i,50.1,i,i,24.0,i,i,i
CCC1CN(C(=O)N2CCC(C(=O)NCc3ccccc3OC)CC2)c2cc(C)ccc2O1 (configuration not stated),i,i,53.6,i,i,28.6,i,i,i
COc1ccc(CCNC(=O)c2ccc3c(c2)ncn3C2CCCCC2)cc1,nt,nt,nt,nt,i,nt,nt,nt,nt
COC(=O)[C@]12CCCCC=C1N(Cc1ccc(OC)cc1)C(=O)[C@@H]2CC(=O)N1CCN(C(=O)C2CC2)CC1,nt,nt,nt,nt,i,nt,nt,nt,nt
CC(C)(C)c1ccc(OCc2ccc(C(=O)N/N=C/c3ccc([N+](=O)[O-])cc3)o2)cc1,i,i,53.0,i,i,31.4,i,i,i
CC(C)(C)NC(=O)c1cccc(NC(=O)c2ccc3c(c2)C(=O)N(C(C)(C)C)C3=O)c1,i,i,85,i,i,38,65,13,i
COc1ccc(Cl)cc1CN1CCN(c2nc(C)cc(C)c2C#N)CC1,i,i,i,i,i,nt,nt,nt,nt
O=C(COc1ccccc1-c1ccccc1)NCCN1C(=O)S/C(=C\c2cccnc2)C1=O,i,i,70,i,i,39,i,12,i
CN(C)S(=O)(=O)c1cc(NC(=O)CNCCN2CCOCC2)ccc1Cl,i,i,104.5,i,i,i,i,i,i
COC(=O)c1cccc(Nc2nc(-c3cccnc3)nc3ccccc23)c1,i,i,67,i,i,27,i,i,i
COc1ccc(CNC(=O)C[C@H]2C(=O)N(Cc3ccc(OC)cc3)C[C@@H]2Cc2ccccc2)cc1,i,i,i,i,i,nt,nt,nt,nt
COc1cc(-c2noc(C)c2C#Cc2ccsc2)cc(OC)c1OC,i,i,65,i,i,i,i,i,i
